How the values were obtained:
L1210 [1] = test: In vitro percent inhibition of replication of L1210 cells at 25 uM concentration; assay type: functional; conditions: Mus musculus
Summary of the method: (§1)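 Mouse L1210 and S-180 suspension cultures were kept in Fischer's medium + 10% horse serum at 37 °C, 5% CO2. Exponentially growing cells at 2 × 10⁴ cells/mL were given compound. The increase in cell number versus drug-free control was counted after 24, 48 and 72 h. ED50 came from dose-response curves of at least two independent experiments.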

Human alphaherpesvirus 1 [2] = test: In vitro percent inhibition of replication of HSV-1 cells at 20 uM concentration; assay type: functional; conditions: Human alphaherpesvirus 1, HSV-1
Summary of the method: (§2)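 Confluent Vero monolayers in Dulbecco's medium + 10% fetal calf serum were infected with HSV-1 strain CL-101 at MOI 10. After 1 h adsorption at 37 °C, the inoculum was removed and the cells washed with PBS. Compound in serum-containing medium was added for 40 h at 37 °C. Virus released by one freeze-thaw was titred by plaque assay on Vero cells. Percent inhibition was pfu relative to drug-free cultures. ED50 came from dose-response curves of at least two independent experiments.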

[3] = Therapeutic index was determined as the ratio fo ED50(vero)/ ED50(HSV-1); conditions: monkey, Vero cells
Summary of the method: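 Ratio of ED50 for uninfected Vero cell replication (cell counts after compound exposure) to ED50 for HSV-1 yield in Vero cells (plaque titration after 40 h infection at MOI 10). Both ED50 values were estimated from dose-response curves of at least two independent experiments.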

[4] = In vitro percent inhibition of replication of S-180 cells at 25 uM concentration; assay type: functional; conditions: Mus musculus; summary of the method: as §1
[5] = In vitro percent inhibition of replication of S-180 cells at 50 uM concentration; assay type: functional; conditions: Mus musculus; summary of the method: as §1
Human alphaherpesvirus 1 [6] = test: In vitro percent inhibition of replication of HSV-1 cells at 5 uM concentration; assay type: functional; conditions: Human alphaherpesvirus 1, HSV-1; summary of the method: as §2
Human alphaherpesvirus 1 [7] = test: In vitro percent inhibition of replication of HSV-1 cells at 10 uM concentration; assay type: functional; conditions: Human alphaherpesvirus 1, HSV-1; summary of the method: as §2
[8] = Concentration required to inhibit replication of S-180 cell by 50%; assay type: functional; conditions: Mus musculus, read-out: ED50 (the source's name); summary of the method: as §1
Vero [9] = test: Concentration required to inhibit replication of vero cell by 50%; assay type: functional; conditions: Chlorocebus sabaeus, read-out: ED50 (the source's name)
Summary of the method: (§3)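 Uninfected Vero cells were seeded at 0.1 confluency in Dulbecco's medium + 10% fetal calf serum and grown 1 day at 37 °C, 5% CO2. Compound was then added in growth medium. Cells were detached with 0.125% trypsin/0.02% EDTA for 15 min at 37 °C, dispersed by pipetting, stained with Trypan blue and counted by hemocytometer. ED50 came from dose-response curves of at least two independent experiments.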

Human alphaherpesvirus 1 [10] = test: Concentration required to inhibit replication of HSV-1 cell by 50%; assay type: functional; conditions: Human alphaherpesvirus 1, HSV-1; read-out: ED50 (the source's name); summary of the method: as §2
Vero [11] = test: In vitro percent inhibition of replication of vero cells at 25 uM concentration; assay type: functional; conditions: Chlorocebus sabaeus; summary of the method: as §3
L1210 [12] = test: In vitro percent inhibition of replication of L1210 cells at 100 uM concentration; assay type: functional; conditions: Mus musculus; summary of the method: as §1
Vero [13] = test: In vitro percent inhibition of replication of vero cells at 50 uM concentration; assay type: functional; conditions: Chlorocebus sabaeus; summary of the method: as §3
Human alphaherpesvirus 1 [14] = test: In vitro percent inhibition of replication of HSV-1 cells at 80 uM concentration; assay type: functional; conditions: Human alphaherpesvirus 1, HSV-1; summary of the method: as §2
Vero [15] = test: In vitro percent inhibition of replication of vero cells at 5 uM concentration; assay type: functional; conditions: Chlorocebus sabaeus; summary of the method: as §3
Vero [16] = test: In vitro percent inhibition of replication of vero cells at 100 uM concentration; assay type: functional; conditions: Chlorocebus sabaeus; summary of the method: as §3
L1210 [17] = test: In vitro percent inhibition of replication of L1210 cells at 50 uM concentration; assay type: functional; conditions: Mus musculus; summary of the method: as §1
L1210 [18] = test: Concentration required to inhibit replication of L1210 cell by 50%; assay type: functional; conditions: Mus musculus, read-out: ED50 (the source's name); summary of the method: as §1
Human alphaherpesvirus 1 [19] = test: In vitro percent inhibition of replication of HSV-1 cells at 40 uM concentration; assay type: functional; conditions: Human alphaherpesvirus 1, HSV-1; summary of the method: as §2
[20] = In vitro percent inhibition of replication of S-180 cells at 100 uM concentration; assay type: functional; conditions: Mus musculus; summary of the method: as §1
Human alphaherpesvirus 1 [21] = test: In vitro percent inhibition of replication of HSV-1 cells at 12.5 uM concentration; assay type: functional; conditions: Human alphaherpesvirus 1, HSV-1; summary of the method: as §2
L1210 [22] = test: In vitro percent inhibition of replication of L1210 cells at 12.5 uM concentration; assay type: functional; conditions: Mus musculus; summary of the method: as §1
Human alphaherpesvirus 1 [23] = test: In vitro percent inhibition of replication of HSV-1 cells at 1.25 uM concentration; assay type: functional; conditions: Human alphaherpesvirus 1, HSV-1; summary of the method: as §2
[24] = In vitro percent inhibition of replication of S-180 cells at 12.5 uM concentration; assay type: functional; conditions: Mus musculus; summary of the method: as §1
[25] = In vitro percent inhibition of replication of S-180 cells at 200 uM concentration; assay type: functional; conditions: Mus musculus; summary of the method: as §1
L1210 [26] = test: In vitro percent inhibition of replication of L1210 cells at 200 uM concentration; assay type: functional; conditions: Mus musculus; summary of the method: as §1
Human alphaherpesvirus 1 [27] = test: In vitro percent inhibition of replication of HSV-1 cells at 100 uM concentration; assay type: functional; conditions: Human alphaherpesvirus 1, HSV-1; summary of the method: as §2
L1210 [28] = test: In vitro percent inhibition of replication of L1210 cells at 400 uM concentration; assay type: functional; conditions: Mus musculus; summary of the method: as §1
Human alphaherpesvirus 1 [29] = test: In vitro percent inhibition of replication of HSV-1 cells at 50 uM concentration; assay type: functional; conditions: Human alphaherpesvirus 1, HSV-1; summary of the method: as §2
Vero [30] = test: In vitro percent inhibition of replication of vero cells at 400 uM concentration; assay type: functional; conditions: Chlorocebus sabaeus; summary of the method: as §3
Vero [31] = test: In vitro percent inhibition of replication of vero cells at 200 uM concentration; assay type: functional; conditions: Chlorocebus sabaeus; summary of the method: as §3
Vero [32] = test: In vitro percent inhibition of replication of vero cells at 1 uM concentration; assay type: functional; conditions: Chlorocebus sabaeus; summary of the method: as §3
Vero [33] = test: In vitro percent inhibition of replication of vero cells at 10 uM concentration; assay type: functional; conditions: Chlorocebus sabaeus; summary of the method: as §3
[34] = In vitro percent inhibition of replication of S-180 cells at 0.1 uM concentration; assay type: functional; conditions: Mus musculus; summary of the method: as §1

Row | Structure (SMILES) | EC50 [8] | EC50 (Human alphaherpesvirus 1 [10]) | EC50 (L1210 [18]) | inhibition at 25 µM (L1210 [1]) | selectivity ratio [3] | inhibition at 25 µM [4] | inhibition at 50 µM [5] | inhibition at 10 µM (Human alphaherpesvirus 1 [7]) | EC50 (Vero [9]) | inhibition at 100 µM (L1210 [12]) | inhibition at 50 µM (Vero [13]) | inhibition at 100 µM (Vero [16]) | inhibition at 50 µM (L1210 [17]) | inhibition at 100 µM [20] | inhibition at 100 µM (Human alphaherpesvirus 1 [27]) | further results
1 | O=c1[nH]c(=O)n(C2O[C@H](CO)[C@@H](O)[C@@H]2O)cc1C(F)(F)F (stereo partly drawn) | 65 µM | 5 µM | 70 µM | 19% | 64 | 41% | 46% | 74% | 320 µM | 66% | 0% | 4% | 33% | 59% | 99% | inhibition at 200 µM [25]: 71%; inhibition at 200 µM (L1210 [26]): 84%; inhibition at 400 µM (L1210 [28]): 87%; inhibition at 50 µM (Human alphaherpesvirus 1 [29]): 88%; inhibition at 400 µM (Vero [30]): 66%; inhibition at 200 µM (Vero [31]): 14%
2 | O=c1[nH]c(=O)n([C@H]2C[C@H](O)[C@@H](CO)O2)cc1C(F)(F)F [TRIFLURIDINE] | – | – | – | – | – | – | – | – | – | – | – | – | – | – | – | inhibition at 1 µM (Vero [32]): 63%; inhibition at 10 µM (Vero [33]): 100%; inhibition at 0.1 µM [34]: 100%

Continued, in another order:

Row | EC50 [8] | EC50 (Human alphaherpesvirus 1 [10]) | EC50 (L1210 [18]) | Structure (SMILES) | inhibition at 25 µM (L1210 [1]) | selectivity ratio [3] | inhibition at 25 µM [4] | inhibition at 50 µM [5] | inhibition at 10 µM (Human alphaherpesvirus 1 [7]) | EC50 (Vero [9]) | inhibition at 100 µM (L1210 [12]) | inhibition at 50 µM (Vero [13]) | inhibition at 100 µM (Vero [16]) | inhibition at 50 µM (L1210 [17]) | inhibition at 100 µM [20] | inhibition at 100 µM (Human alphaherpesvirus 1 [27]) | further results
3 | 25 µM | 7 µM | 45 µM | CC(=O)OC[C@H]1OC(n2cc(C(F)(F)F)c(=O)[nH]c2=O)[C@H](OC(C)=O)[C@H]1OC(C)=O (stereo partly drawn) | 13% | 6.4 | 47% | 60% | 61% | 45 µM | 95% | 57% | 100% | 58% | 95% | – | inhibition at 20 µM (Human alphaherpesvirus 1 [2]): 92%; inhibition at 5 µM (Human alphaherpesvirus 1 [6]): 17%; inhibition at 25 µM (Vero [11]): 8%; inhibition at 80 µM (Human alphaherpesvirus 1 [14]): 98%; inhibition at 5 µM (Vero [15]): 0%; inhibition at 40 µM (Human alphaherpesvirus 1 [19]): 97%
4 | – | 12.5 µM | – | CC(=O)OC[C@H]1OC(n2cc(C(F)(F)C(F)(F)F)c(=O)[nH]c2=O)C[C@H]1OC(C)=O (stereo partly drawn) | – | – | – | – | – | – | – | – | – | – | – | – | inhibition at 12.5 µM (Human alphaherpesvirus 1 [21]): 51%; inhibition at 12.5 µM (L1210 [22]): 14%; inhibition at 1.25 µM (Human alphaherpesvirus 1 [23]): 26%; inhibition at 12.5 µM [24]: 37%
5 | – | > 400 µM | – | O=c1[nH]c(=O)n(C2C[C@@H](O)[C@@H](CO)O2)cc1C(F)(F)C(F)(F)F (stereo partly drawn) | – | – | – | – | – | – | 17% | – | – | – | 28% | 15% | –

Reference: ChEMBL document CHEMBL1122491, “Synthesis and biological activity of 5-(trifluoromethyl)- and 5-(pentafluoroethyl)pyrimidine nucleoside analogues” (J Med Chem, 1983)
